According to ChEMBL document CHEMBL1130386, “Structure-activity relationship of newly synthesized quinoline derivatives for reversal of multidrug resistance in cancer” (1997):

Tested on: K562
Assay: MDR-reversing activity in K562/ADM cells at 1 uM concentration of [3H]-VCR (vincristine), activity expressed relative to verapamil.
Assay type: functional, Homo sapiens
In short: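 K562/ADM cells at 1.5 × 10^6/mL in growth medium with 10 mM HEPES were incubated at 37 °C with 30 nM [3H]VCR (5.6 Ci/mmol), with or without modulator (1 µM) or verapamil. At intervals, aliquots were spun through a 4:1 silicone oil/liquid paraffin layer. Pellets were lysed overnight in 0.5 N KOH and counted by liquid scintillation. Intracellular VCR was scaled to verapamil.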

Row | Structure (SMILES) | Activity [%]
1 | OC(COc1cccc2ncccc12)CN1CCN(C(c2ccc(F)cc2)c2ccc(F)cc2)CC1 (stereo unspecified) | 265
2 | OC(COc1cccc2ncccc12)CN1CCN(Cc2ccccc2)CC1 (stereo unspecified) | 123
3 | OC(COc1cccc2ncccc12)CN1CCN(C(c2ccccc2)c2cccs2)CC1 (stereo unspecified) | 428
4 | COc1ccc(C(c2ccc(OC)cc2)N2CCN(CC(O)COc3cccc4ncccc34)CC2)cc1 (stereo unspecified) | 260
5 | OC(COc1cccc2ncccc12)CN1CCN(C2c3ccccc3-c3ccccc32)CC1 (stereo unspecified) | 229
6 | OC(COc1cccc2ncccc12)CN1CCN(C(c2ccccc2)c2ccc(Cl)cc2)CC1 (stereo unspecified) | 243
7 | OC(COc1ccccc1)CN1CCN(C(c2ccccc2)c2ccccc2)CC1 (stereo unspecified) | 56
8 | O=C1C(=O)N(C2c3ccccc3CCc3ccccc32)CCN1CC(O)COc1cccc2ncccc12 (stereo unspecified) | 81
9 | OC(COc1cccc2ccccc12)CN1CCN(C(c2ccccc2)c2ccccc2)CC1 (stereo unspecified) | 32
10 | O=C(C1c2ccccc2Oc2ccccc21)N1CCN(CC(O)COc2cccc3ncccc23)CC1 (stereo unspecified) | 279
11 | O=C(C(c1ccc(F)cc1)c1ccc(F)cc1)N1CCN(CC(O)COc2cccc3ncccc23)CC1 (stereo unspecified) | 263
12 | OC(COc1cccc2ncccc12)CN1CCN(C2c3ccccc3COc3ccccc32)CC1 (stereo unspecified) | 414
13 | OC(CNCC(c1ccccc1)c1ccccc1)COc1cccc2ncccc12 (stereo unspecified) | 117
14 | OC(COc1cccc2ncccc12)CN1CCN(C2c3ccccc3CCc3cccnc32)CC1 (stereo unspecified) | 316
15 | OC(COc1cccc2ncccc12)CN1CCN(C2c3ccccc3CCc3ccccc32)CC1 (stereo unspecified) | 371
16 | OC(COc1cccc2ncccc12)CN1CCC(=C(c2ccccc2)c2ccccc2)CC1 (stereo unspecified) | 309
17 | OC(COc1cccc2ncccc12)CN1CCNCC1 (stereo unspecified) | 65
18 | O=C(C(c1ccccc1)c1ccccc1)N1CCN(CC(O)COc2cccc3ncccc23)CC1 (stereo unspecified) [DOFEQUIDAR] | 381
19 | CCCCCCCCCCCCCCCCCCN1CCN(CC(O)COc2cccc3ncccc23)CC1 (stereo unspecified) | 55
20 | OC(COc1cccc2ncccc12)CN1CCC(=C2c3ccccc3CCc3ccccc32)CC1 (stereo unspecified) | 374
21 | O=C(C1c2ccccc2-c2ccccc21)N1CCN(CC(O)COc2cccc3ncccc23)CC1 (stereo unspecified) | 213
22 | CN1CCN(CC(O)COc2cccc3ncccc23)CC1 (stereo unspecified) | 47
23 | OC(COc1cccc2ncccc12)CN1CCN(C(c2ccccc2)c2ccccc2)CC1 (stereo unspecified) | 358
24 | OC(COc1cccc2ncccc12)CN1CCC(=C(c2ccc(F)cc2)c2ccc(F)cc2)CC1 (stereo unspecified) | 246
25 | OC(CNCCC(c1ccccc1)c1ccccc1)COc1cccc2ncccc12 (stereo unspecified) | 343
26 | OC(COc1cccc2ncccc12)CN1CCN(CC(c2ccccc2)c2ccccc2)CC1 (stereo unspecified) | 327
